The record followed here is ChEMBL document CHEMBL1140208, “Selectivity and mechanism of action of a growth factor receptor-bound protein 2 SRC homology 2 domain binding antagonist” (J Med Chem, 2008).

The target of experiment [1] is Growth factor receptor-bound protein 2 (Homo sapiens) (UniProt P62993). The experiment in a line: Binding affinity to human recombinant HGF-stimulated Grb2-SH2 in human SK-LMS1 cells at 3 uM by immunoblot analysis. In kind it is cell-based. The gist of the method: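 SK-LMS-1 cells serum-deprived 16 h, stimulated with recombinant human HGF 25 ng/ml for 20 min, lysed in cold non-ionic detergent buffer. Biotinylated ligand (3 μM) added to lysate, 1 h on ice; streptavidin beads added, 1 h at 4°C. Beads washed five times with lysis buffer at 150–500 mM NaCl; bound Grb2 detected by SDS-PAGE and anti-Grb2 immunoblot.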
A general note: In western blotting, separated proteins are transferred to a membrane and probed.

Experiment [2] has the same target. The experiment in a line: Binding affinity to human recombinant HGF-stimulated Grb2-SH3 in human SK-LMS1 cells assessed as presence of associated protein Nck2 at 3 uM by immunoblot analysis. It counts as cell-based.
Experiment [3] has the same target. Kind of experiment: Binding affinity to human recombinant HGF-stimulated Grb2-SH3 in human SK-LMS1 cells assessed as presence of associated protein Nck1 at 3 uM by immunoblot analysis. It counts as cell-based.
The target is the same in experiment [4]. The experiment in a line: Binding affinity to human recombinant HGF-stimulated Grb2-SH3 in human SK-LMS1 cells assessed as presence of associated protein Gab1 at 3 uM by immunoblot analysis. It counts as cell-based.
A short description of experiment [5]: (§1) Antimotility activity in human PC3M cells assessed as inhibition of HGF-stimulated cell migration after 24 hrs by Boyden chamber assay. It counts as functional, cell-based. To be noted: PC-3M. The gist of the method:
(§2)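 PC3M cells pretreated with compound 24 h, seeded 200,000 per modified Boyden chamber; migration stimulated with recombinant human HGF 50 ng/ml. Migrated cells counted by light microscopy in four fields (1 × 1.4 mm) per well, triplicate wells per condition; expressed as percent maximum, mean ± standard deviation; dose-response analysis.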

Experiment [6] concerns the target Growth factor receptor-bound protein 2 (Homo sapiens) (UniProt P62993). The experiment in a line: Binding affinity to human recombinant HGF-stimulated Grb2-SH3 in human SK-LMS1 cells assessed as presence of associated protein Sos1 at 3 uM by immunoblot analysis. It counts as cell-based.
Experiment [7] concerns the target Serine/threonine-protein kinase PAK 1 (Homo sapiens) (UniProt Q13153). The experiment in a line: Inhibition of HGF-stimulated PAK1 activation in human PC3M cells at 1 uM after 16 hrs by immunoblot analysis. It counts as cell-based. A digest of the protocol: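 PC3M cells serum-deprived and treated 16 h with 1 μM compound or left untreated, then stimulated briefly with HGF (50 ng/mL) for various times. Lysates probed by immunoblot with anti-phospho-PAK1; anti-PAK1 served as loading control.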

Experiment [8] has as its system MDCK. Kind of experiment: Inhibition of HGF-induced MDCK cell migration assessed as reduction in actin bundle reorganization and membrane extension at 1 uM after 6 hrs by DAPI staining. It counts as functional, cell-based. To be noted: Canis lupus familiaris. A digest of the protocol: (§3)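 Cells in chamber slides serum-deprived ± 1 μM compound for 24 h, monolayer scratched with pipet tip, then incubated ± HGF 50 ng/ml (6 h) before fixation and permeabilization. Blocked with 5% BSA, stained overnight at 4°C with Alexa488-phalloidin for F-actin, nuclei counterstained with DAPI; lamellipodia at wound edge imaged by epifluorescence videomicroscopy.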

Experiment [9] can be described thus: Selectivity ratio for streptavidin-coupled biotin-labeled Shc-SH2 to streptavidin-coupled biotin-labeled Grb2-SH2. The gist of the method: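 Ratio of Shc-SH2 to Grb2-SH2 steady-state affinities, both measured by SPR on Neutravidin-captured biotinylated SH2 domains (Biacore T100, 25°C, PBS pH 7.4, inhibitors 1.25–1500 nM, 1:1 fit).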
For experiment [10], the system named is PC-3M. The experiment in a line: Inhibition of HGF-induced human PC3M cell migration assessed as reduction in actin bundle reorganization and membrane extension at 1 uM after 6 hrs by DAPI staining. It counts as functional, cell-based. The gist of the method: as §3
Experiment [11] addresses Serine/threonine-protein kinase PAK 1 (Homo sapiens) (UniProt Q13153). The experiment in a line: Decrease in HGF-stimulated PAK1 nuclear translocation in human PC3M cells at 1 uM after 16 hrs by immunoblot analysis. It counts as cell-based. A digest of the protocol: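 PC3M cells treated with compound for 16 h; nuclear extracts prepared with high-salt buffer. PAK1 detected by SDS-PAGE and anti-PAK1 immunoblot, with anti-CREB immunoblot alongside.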

In experiment [12] the test system is PC-3M. The experiment is described as §1. In kind it is functional, cell-based. The gist of the method: as §2

Activity calls are given as the source filed them. The calls are words filed in the database; no cut-off is given here.

Chain of Growth factor receptor-bound protein 2 (Homo sapiens) (P62993 whole entry, looked up): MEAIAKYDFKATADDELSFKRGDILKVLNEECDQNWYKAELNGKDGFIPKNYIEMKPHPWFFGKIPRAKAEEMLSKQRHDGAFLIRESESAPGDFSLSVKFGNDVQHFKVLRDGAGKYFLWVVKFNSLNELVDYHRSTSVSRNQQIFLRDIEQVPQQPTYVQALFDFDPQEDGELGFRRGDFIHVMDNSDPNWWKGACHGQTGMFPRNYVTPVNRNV
Chain of Serine/threonine-protein kinase PAK 1 (Homo sapiens) (Q13153 whole entry): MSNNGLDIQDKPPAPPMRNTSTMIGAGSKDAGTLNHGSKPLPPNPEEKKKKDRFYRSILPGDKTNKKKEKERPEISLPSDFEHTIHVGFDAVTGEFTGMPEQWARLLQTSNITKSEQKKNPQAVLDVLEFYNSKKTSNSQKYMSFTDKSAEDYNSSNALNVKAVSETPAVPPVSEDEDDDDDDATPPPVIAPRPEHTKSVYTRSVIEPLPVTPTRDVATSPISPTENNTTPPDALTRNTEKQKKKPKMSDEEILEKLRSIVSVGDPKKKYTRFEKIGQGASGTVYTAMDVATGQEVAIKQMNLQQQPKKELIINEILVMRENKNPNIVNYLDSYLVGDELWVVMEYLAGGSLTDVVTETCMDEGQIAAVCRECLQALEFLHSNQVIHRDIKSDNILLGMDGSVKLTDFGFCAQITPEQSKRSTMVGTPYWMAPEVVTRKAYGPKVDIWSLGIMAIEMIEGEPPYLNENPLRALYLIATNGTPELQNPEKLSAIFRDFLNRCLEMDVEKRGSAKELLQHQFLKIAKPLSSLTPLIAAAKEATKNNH

Consider `NC(=O)C[C@H](NC(=O)C1(NC(=O)[C@H](Cc2ccc(C(C(=O)O)C(=O)O)cc2)NC(=O)C(=O)O)CCCCC1)C(=O)NCCCc1cccc2c(OC(=O)CCCCCNC(=O)CCCC[C@@H]3SC[C@@H]4NC(=O)N[C@@H]43)cccc12`, for which the outcome in experiment [1], in [2], in experiment [3], in experiment [4] and in experiment [6] was Active. Also, the IC50 in experiment [5] is 14 nM.

Take `NC(=O)C[C@H](NC(=O)C1(NC(=O)[C@H](Cc2ccc(C(C(=O)O)C(=O)O)cc2)NC(=O)C(=O)O)CCCCC1)C(=O)NCCCc1cccc2ccccc12`: the outcome in [7], in [8], in [10] and in experiment [11] was Active. For the same compound, in experiment [9], the Ratio amounted to 65.

Turning to `NC(=O)C[C@H](NC(=O)C1(NC(=O)[C@H](Cc2ccc(C(C(=O)O)C(=O)O)cc2)NC(=O)C(=O)O)CCCCC1)C(=O)NCCCc1cccc2c(O)cccc12`, the Ratio in [9] was 101.

In the case of `NC(=O)C[C@H](NC(=O)C1(NC(=O)[C@H](Cc2ccc(O)cc2)NC(=O)C(=O)O)CCCCC1)C(=O)NCCCc1cccc2c(OC(=O)CCCCCNC(=O)CCCC[C@@H]3SC[C@@H]4NC(=O)N[C@@H]43)cccc12`, the result in [1] and in [12] was inactive.

For orientation: IC50 means the midpoint of a concentration-inhibition curve.
